Assay outcomes deposited in PubChem by several laboratories.
Only some compounds are listed: those with a hit (about 2.2% of all), similar ones and a draw of the others.
Hck-Nef inh: blocks Nef-activated human Hck kinase; Recombinant Hck-YEEI plus Nef, Z-Lyte FRET kinase assay; inhibition, % at 20 µM; 220,000 tested, 0.68% active; AID 463187;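 active = Hck-Nef kinase inhibition above about 50%, limit read from the data; inactive = inhibition below that limit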;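 note: 0% = DMSO with Hck plus Nef and 100% = Hck alone without Nef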
p97 ATPase inh: inhibitors of human p97 ATPase; P55072; recombinant p97 ATPase, Kinase-Glo ATP luminescence, 3 h; inhibition, % at 8 µM; 220,000 tested, 0.42% active; in the data active = inhibition above about 15%;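 note: 0% = DMSO vehicle and 100% = wells lacking enzyme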
Calb biofilm kill: mixtures killing C. albicans biofilm; C. albicans biofilm persisters + clotrimazole, fluorescence viability; primary screen in compound mixtures of four per well; 120,000 tested, 0.02% active; inhibition, % at 7.6 µM;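 active = inhibition above 30.3% in the primary screen of four-compound pools, then above 30% when the compound was retested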;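 note: compounds exposed to preformed 24 h biofilms for 48 h; 0% = untreated biofilm control and 100% = clotrimazole plus chlorhexidine kill blank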
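Test system: C. albicans biofilms. Buffer or medium: RPMI/MOPS medium, pH 7.0. Timing: 48 h compound exposure at 37 °C. Technique: Alamar Blue fluorescence. Evaluation: percent inhibition of biofilm viability.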
PERK inh: inhibitors of human PERK kinase; Q9NZJ5; inhibition, % at 5.6 µM; CHO PERK-DD fusion, SEAP luminescence translation reporter; 220,000 tested, 0.17% active;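 active = inhibition above the mean inhibition of all tested compounds plus 3 SD, set separately per screening campaign, cut at about 2.9% in these data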;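 note: PERK kinase domain activated by AP20187 dimerizer at 100 nM; 0% = DMSO with dimerizer and 100% = rapamycin at 8.4 µM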
14-3-3 Bad PPI: disrupts binding of bovine 14-3-3 zeta to phospho-Bad peptide; AID 781; TR-FRET 14-3-3zeta/Dy647-pBad peptide displacement, 1 h; inhibition, % at 21.7 µM; 220,000 tested, 0.71% active; P63103;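 active = inhibition above about 70%, limit read from the data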;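 note: 0% = full 14-3-3 plus peptide FRET controls and 100% = background without 14-3-3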
Target sequence (P63103 whole entry, looked up): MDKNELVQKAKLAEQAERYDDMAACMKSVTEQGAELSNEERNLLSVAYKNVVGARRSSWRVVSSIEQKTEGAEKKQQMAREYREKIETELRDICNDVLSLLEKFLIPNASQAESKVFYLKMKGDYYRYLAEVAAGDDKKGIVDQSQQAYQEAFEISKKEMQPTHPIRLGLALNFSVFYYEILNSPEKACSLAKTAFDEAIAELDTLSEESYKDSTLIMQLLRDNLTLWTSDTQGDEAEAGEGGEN
eIF4E 4G PPI: blocks eIF4E binding to eIF4G; TR-FRET eIF4E-eIF4GI(517-606) binding, 2 h; 220,000 tested, 0.37% active; inhibition, % at 21.7 µM; P63073+Q04637; AID 782;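 active = inhibition above about 30%, limit read from the data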;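 note: 0% = full FRET control wells and 100% = background wells lacking eIF4GI fragment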
Hck Nef conf: confirmation of Hck-Nef kinase inhibitors. shares compounds with Hck-Nef inh. Recombinant Hck-YEEI:Nef, Z-Lyte FRET kinase assay. calls only at 10 µM. 1,300 tested, 28% active;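 active = average inhibition of at least 50%, with Z-scores no higher than 3 in both the phospho-tyrosine peptide and fluorescence counterscreens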
* hit, by the source's call; i = inactive; . = not tested or not shown; + = active, no number; [ ] = another dose, or the depositor's remark.

SMILES	Hck-Nef inh	p97 ATPase inh	Calb biofilm kill	PERK inh	14-3-3 Bad PPI	eIF4E 4G PPI	Hck Nef conf
CC(=O)NS(=O)(=O)c1ccc(NC(=O)c2cc(-c3ccc(C)c(C)c3)nc3ccccc23)cc1	51.9*	-2.3	.	0.8	17.3	14.7	+
Cc1nccc(-c2sc(-c3cccs3)nc2C)n1	86.1*	2.7	10.8	0.7	3.3	0.3	i
CCn1c(SCC(=O)N/N=C/C=C/c2ccco2)nc2ccccc21	0.7	-2.5	28.6	0.3	-10.3	-1.9	.
CCCS/C(N)=N/N=C/c1cc(C)ccc1O	55.2*	0.1	.	0.5	-8.4	-1.5	+
O=C(Nc1cccc(C(F)(F)F)c1)c1cccnc1N1CCN(CCO)CC1	2.9	-5.5	.	0.3	-7.5	-2.9	.
CC(=O)Nc1ccc(NC(=O)c2ccc(COc3ccc4c(C)cc(=O)oc4c3)cc2)cc1	5.2	0.5	11.2	0.8	50.6	9.3	.
Cc1ccc(NCc2cccnc2)cc1	-1.9	-0.9	.	0.4	71.5*	7.4	.
CCN(CC)c1ccc(-c2nn3c(-c4n[nH]c5c4CCC5)nnc3s2)cc1	61.3*	3.1	.	-0.5	-27.3	-9.1	i
Cc1cc(C)c2cc(CN(CCO)Cc3nnnn3Cc3ccccc3)c(=O)[nH]c2c1	85.1*	1.4	.	-0.1	5.5	-1.1	i
CCN(C(=O)Cc1cccs1)c1nnc(-c2cc(OC)c(OC)c(OC)c2)s1	-0.5	-3.0	.	-2.1	-0.8	-0.1	.
COc1cccc(NC(=O)C(NCCC(C)C)c2ccccc2)c1 (stereo not drawn)	2.3	-3.1	.	-0.1	-13.1	-3.8	.
O=C(CC1C(=O)NCCN1Cc1ccoc1)NCCCn1ncc2ccccc21 (stereo not drawn)	8.4	1.6	5.7	0.9	-1.1	3.0	.
Nc1c(C(=O)NCCN2CCOCC2)c2nc3ccccc3nc2n1CCc1ccccc1F	51.5*	-5.6	.	-1.2	-3.3	12.9	i
O=C(O)C(Cc1ccccc1)N1C(=O)/C(=C/C=C/c2ccco2)SC1=S (stereo not drawn)	91.8*	27.1*	4.1	0.4	95.2*	53.4*	+
CC(NCc1ccc(F)cc1)C(=O)NC1CCCCC1 (stereo not drawn)	11.3	2.8	4.8	1.3	36.3	2.7	.
Cc1cc(C)c(S(=O)(=O)N2CCOC2CNC(=O)C(=O)NCc2cccnc2)c(C)c1 (stereo not drawn)	-0.7	7.8	11.2	-0.1	0.3	0.0	.
C=CCn1c(-c2ccc3ncccc3c2)n[nH]c1=S	0.3	-0.3	16.2	2.0	-1.3	-2.1	.
CCC(C(=O)c1ccccc1)P(=O)(NN)c1ccccc1 (stereo not drawn)	6.6	1.8	13.4	-1.8	-2.8	-6.2	.
Cc1cc(=O)[nH]c(/N=C(\N)Nc2ccc(SC(F)F)cc2)n1	19.7	-0.4	14.3	0.6	-13.0	0.2	.
CCOC(=O)C1CCCN(Cc2cccs2)C1 (stereo not drawn)	1.5	0.1	.	-0.8	71.0*	13.8	.
O=C(c1ccccc1)c1ccc2nc(Nc3ccccc3)c3nncn3c2c1	68.0*	6.7	22.7	-1.6	38.0	5.6	i
COc1ccc(C2C(C(=O)O)c3ccccc3C(=O)N2Cc2ccco2)cc1 (stereo not drawn)	5.4	7.0	23.5	0.5	2.1	-1.1	.
COC(=O)Cc1c(C)c2ccc(OCC(=O)N3CCOCC3)cc2oc1=O	0.5	0.0	.	0.1	3.5	1.1	.
COc1ccc(/C=N/Nc2nc(-c3ccc(C)cc3)c(NC(C)=O)s2)cc1OC	99.3*	8.2	9.4	-0.6	-11.1	1.6	+
CCOC(=O)c1nc(Nc2ccc(Nc3ccccc3)cc2)c2ccccc2n1	94.4*	2.3	11.7	-0.7	-5.9	6.0	i
SMILES	Hck-Nef inh	p97 ATPase inh	Calb biofilm kill	PERK inh	14-3-3 Bad PPI	eIF4E 4G PPI	Hck Nef conf
Cc1cccc(Cc2nnc(CCC(=O)N(C)Cc3ccncc3C)o2)c1	84.1*	7.0	1.2	0.1	-7.2	-1.4	i
COc1cccc(-n2c(C)c3c(OC)cccc(=O)c3c2C)c1	50.9*	8.3	-7.1	-0.6	-11.9	-1.6	i
CCOc1cc(/C=N\Nc2nc(-c3ccc(C)cc3)c(NC(C)=O)s2)ccc1O	97.3*	9.8	21.1	-0.1	-9.0	-5.0	+
COc1cc(/C=N/Nc2nn3cnnc3c3ccccc23)ccc1O	0.1	-22.3	.	0.1	61.3	-3.7	.
N#CC(C(N)=O)=C1CCCCC1	-6.4	5.2	2.5	2.6	5.5	6.1	.
CCCNC(=O)N1CCC(C(=O)c2cccc(F)c2)CC1	0.1	4.1	.	1.1	-6.7	9.1	.
CCN1CCN(CC(=O)Nc2cc(F)ccc2C)CC1	-0.3	-2.5	.	-0.5	17.1	-4.2	.
CCn1cc(C(=S)N2CCC(C(N)=O)CC2)c2ccccc21	17.0	-5.0	6.9	1.4	-5.1	1.1	.
CC(=O)c1sc2nc(-c3cccs3)ccc2c1N	1.0	1.2	.	-0.3	2.4	-0.7	.
Oc1cc2c(cc1C(c1ccc(Cl)c(Cl)c1)N1CCCC1)OCO2 (stereo not drawn)	70.0*	8.1	7.0	1.6	17.6	37.8*	i
Cc1cc(C)c2cc(CN(CCO)Cc3nnnn3Cc3ccc(F)cc3)c(=O)[nH]c2c1	0.4	3.8	.	-0.3	-7.0	7.7	.
CCOc1ccc(N2CC(O)=C(c3nc4ccccc4c(=O)[nH]3)C2=N)cc1	55.3*	8.2	3.2	0.1	6.4	11.3	i
O=C(Nc1ccccc1F)Nc1cc(S(=O)(=O)N2CCOCC2)ccc1N1CCCC1	18.5	-3.2	15.7	0.5	-11.0	-0.1	.
NC(=O)CC(NC(=O)Cc1ccc(Br)cc1)c1ccc(NCCc2ccccc2F)c([N+](=O)[O-])c1 (stereo not drawn)	19.3	.	17.6	.	9.1	0.3	.
Cc1cc(C)c2c(c1)/C(=c1/sc3n(c1=O)CN(c1ccccc1)CN=3)C(=O)N2	54.1*	4.4	18.2	-0.9	0.7	-5.9	i
CCc1nnc(NS(=O)(=O)c2ccc(NC(=S)NC(=O)/C=C/c3ccc(C(C)C)cc3)cc2)s1	65.2*	-3.0	.	0.4	32.6	63.8*[fluorescence artefact?]	+
O=C(N/N=C/c1ccc([N+](=O)[O-])o1)c1cc(-c2ccc(-c3ccccc3)cc2)nc2ccccc12	197.5*	7.2	4.8	0.8	-12.6	7.2	i
O=C(NC(=S)Nc1ccc(-c2nc3ncccc3o2)cc1)c1ccccc1F	52.3*	5.7	7.6	0.5	24.5	28.5	i
CN(C)Cc1c(O)ccc2c(-c3ccccc3)cc(=O)oc12	6.0	-1.5	13.0	-0.1	-0.2	2.2	.
COc1ccc(C(C)=O)cc1COC(=O)c1c(C)noc1C	1.3	-0.9	.	-1.4	-11.9	12.1	.
O=C(CN1C(=O)/C(=C2\SC(=S)N(C3CCS(=O)(=O)C3)C2=O)c2ccccc21)Nc1ccccc1 (stereo not drawn)	30.9	2.6	13.8	0.8	81.3*[fluorescence artefact?]	11.4	.
COc1cccc(NC(=O)Cn2c(=O)n(-c3cc(OC)c(OC)c(OC)c3)c(=O)c3ccccc32)c1	124.5*	9.1	7.8	-0.1	60.8	6.8	i
